# Experiments:
# A204 = assay: In vitro antitumor activity against A204 rhabdomyosarcoma tumor cell line was determined; format: functional; details: Homo sapiens, read-out: ID50 (the source's name)
# Summary of the method: (§1)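 Cell growth inhibition in vitro measured by the PIT method, with mitomycin C as positive reference.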
# L1210 = assay: In vitro antitumor activity against L1210 lymphocytic leukemia tumor cell line was determined; format: functional; details: Mus musculus, read-out: ID50 (the source's name)
# Summary of the method: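 Inhibition of L1210 leukemia colony formation in vitro, with mitomycin C as positive reference.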
# Mus musculus [1] = assay: Body wieght treated/body weight untreated controls of compound (12.5 mg/kg) was evaluated in vivo for antitumor activity against MAC 16 in female NMRI mice on day 12; format: functional
# Mus musculus [2] = assay: Body wieght treated/body weight untreated controls of compound (12.5 mg/kg) was evaluated in vivo for antitumor activity against MAC 16 in female NMRI mice on day 4; format: functional
# Mus musculus [3] = assay: Percentage change in body weight [(day 6 - day 1)/ day 1] for antitumor activity against P388 Leukemia in CD2 mice at fractioned dose treatment of 2.5 mg/kg; format: functional
# Summary of the method: (§2)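 Mouse P388 leukemia model. Drugs were given intraperitoneally, either as a single injection or once daily for 9 consecutive days (fractioned schedule). Outcomes were median survival time in days, %T/C, and % body weight change.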
# Mus musculus [4] = assay: Percentage change in body weight [(day 6 - day 1)/ day 1] for antitumor activity against P388 Leukemia in CD2 mice at fractioned dose treatment of 8 mg/Kg; format: functional; details: in the assay text read “single dose treatment” for “fractioned dose treatment”; summary of the method: as §2
# Mus musculus [5] = assay: Mean relative body weight change of treated / mean relative body weight change of control when compound (6 mg/kg/day) administered to inhibit growth of human tumor xenograft GXF 97 was reported at day 21 in nude mice; format: functional
# Summary of the method: (§3)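 GXF 97 xenograft grown subcutaneously in nude mice for 24 days, then randomized; ip dosing began 1 day later, given on days 1-4, with 4-5 mice per group. Read-out is mean relative body weight change of treated divided by mean relative body weight change of controls, in %.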
# Mus musculus [6] = assay: Percent change in body weight [(day 6 - day 1)/ day 1] when P388 Leukemic CD2 mice were treated with a compound (6 mg/kg); format: functional
# Mus musculus [7] = assay: Percentage change in body weight [(day 6 - day 1)/ day 1] for antitumor activity against P388 Leukemia in CD2 mice at fractioned dose treatment of 1.5 mg/Kg; format: functional; summary of the method: as §2
# Mus musculus [8] = assay: Mean relative body weight change of treated / mean relative body weight change of control when compound (6 mg/kg/day) administered to inhibit growth of human tumor xenograft GXF 97 was reported at day 28 in nude mice; format: functional; summary of the method: as §3
# Mus musculus [9] = assay: Mean relative body weight change of treated / mean relative body weight change of control when compound (6 mg/kg/day) administered to inhibit growth of human tumor xenograft GXF 97 was reported at day 14 in nude mice; format: functional; summary of the method: as §3
# Mus musculus [10] = assay: Median survival time in days for antitumor activity against P388 Leukemia in CD2 mice at a single dose treatment of 6 mg/kg; format: functional
# Summary of the method: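 P388 leukemia-bearing mice were given one intraperitoneal injection. The read-out was median survival time in days, reported alongside %T/C and % body weight change.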
# Mus musculus [11] = assay: Median survival time in days for antitumor activity against P388 Leukemia in CD2 mice at fractioned dose treatment of 1.5 mg/Kg; format: functional
# Summary of the method: (§4)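 P388 leukemia-bearing mice were dosed intraperitoneally once daily for 9 consecutive days (fractioned schedule). The read-out was median survival time in days, reported alongside %T/C and % body weight change.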
# Mus musculus [12] = assay: Median survival time in days for antitumor activity against P388 Leukemia in CD2 mice at fractioned dose treatment of 2.5 mg/kg; format: functional; summary of the method: as §4
# Mus musculus [13] = assay: Percent inhibition of compound (10 mg/Kg) was evaluated in vivo for antitumor activity against MAC 13 in female NMRI mice on day 2; format: functional
# Summary of the method: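 MAC 13 in female NMRI mice. Drugs were given in arachis oil BP by ip route on day 2 or day 29. % inhibition was derived from treated/untreated control tumor weight (volume); a negative value indicates stimulation.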
# Mus musculus [14] = assay: Percent T/C ([…]) for antitumor activity against P388 Leukemia in CD2 mice at a single dose treatment of 6 mg/kg; format: functional
# Summary of the method: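 P388 leukemia mice given a single intraperitoneal injection. Median survival time (days) and body weight change were recorded. %T/C was derived from the survival of treated versus control mice.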
# Mus musculus [15] = assay: Percent T/C ([…]) for antitumor activity against P388 Leukemia in CD2 mice at fractioned dose treatment of 1.5 mg/Kg; format: functional; summary of the method: as §2
# Mus musculus [16] = assay: Percent T/C ([…]) for antitumor activity against P388 Leukemia in CD2 mice at fractioned dose treatment of 2.5 mg/kg; format: functional; summary of the method: as §2
# Mus musculus [17] = assay: Percent T/C ([…]) for antitumor activity against P388 Leukemia in CD2 mice at fractioned dose treatment of 8 mg/Kg; format: functional; details: in the assay text read “single dose” for “fractioned dose”; summary of the method: as §2
# Mus musculus [18] = assay: Ability of intraperitoneally administered compound (6 mg/kg/day) to inhibit growth of human tumor xenograft GXF 97 was assessed on day 14 in nude mice; format: functional
# Summary of the method: (§5)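 GXF 97 human gastric xenograft grown subcutaneously in nude mice for 24 days, then randomized; dosing began 1 day later as ip injections on days 1-4. Groups had 4-5 mice. Tumor length and width were measured. %T/C = median relative tumor size of treated / median relative tumor size of controls.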
# Mus musculus [19] = assay: Ability of intraperitoneally administered compound (6 mg/kg/day) to inhibit growth of human tumor xenograft GXF 97 was assessed on day 21 in nude mice; format: functional; summary of the method: as §5
# Mus musculus [20] = assay: Ability of intraperitoneally administered compound (6 mg/kg/day) to inhibit growth of human tumor xenograft GXF 97 was assessed on day 28 in nude mice; format: functional; summary of the method: as §5
# Mus musculus [21] = assay: Relative tumor size on day 28 was reported when compound (6 mg/kg/day) administered to inhibit growth of human tumor xenograft GXF 97 in nude mice; format: functional
# Summary of the method: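 GXF 97 human gastric xenograft grown subcutaneously in nude mice for 24 days, then mice randomized; treatment began 1 day later. Fractioned ip injections on days 1-4, or single iv injection on day 1; 4-5 mice per group. Tumor size from length and width; relative tumor size (% of controls) read at day 28.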
# Mus musculus [22] = assay: Compound ((12.5 mg/Kg) was evaluated in vivo for antitumor activity against MAC 16 in female NMRI mice on day 4 and ratio of tumor weight of treated to that of control was determined; format: functional
# Mus musculus [23] = assay: Compound (12.5 mg/Kg) was evaluated in vivo for antitumor activity against MAC 16 in female NMRI mice on day 12 and ratio of tumor weight of treated to that of control was determined; format: functional
# WiDr = assay: In vitro antitumor activity against WiDr colon carcinoma tumor cell line was determined; format: functional; details: Homo sapiens, read-out: ID50 (the source's name); summary of the method: as §1
# Mus musculus [24] = assay: Median survival time in days for antitumor activity against P388 Leukemia in CD2 mice at single dose treatment of 8 mg/Kg
# Mus musculus [25] = assay: Compound (10 mg/Kg) was evaluated in vivo for antitumor activity against MAC 13 in female NMRI mice on day 2 and ratio of tumor weight of treated to that of control was determined
compound,measurement,setting,value
COC1=C(C)C(=O)c2c(c(COC(C)=O)c3n2CCC3OC(C)=O)C1=O (stereo not drawn),IC50,A204,0.001 µg/mL
same,IC50,L1210,0.14 µg/mL
same,BW,Mus musculus [1],78%
same,BW,Mus musculus [2],105%
same,BWC,Mus musculus [3],2%
same,BWC,Mus musculus [4],-7.1%
same,BWC,Mus musculus [5],73.5%
same,BWC,Mus musculus [6],-4.7%
same,BWC,Mus musculus [7],8.3%
same,BWC,Mus musculus [8],74.1%
same,BWC,Mus musculus [9],71%
same,MST,Mus musculus [10],13 days
same,MST,Mus musculus [11],15.5 days
same,MST,Mus musculus [12],16.5 days
same,I,Mus musculus [13],27%
same,T/C,Mus musculus [14],118%
same,T/C,Mus musculus [15],141%
same,T/C,Mus musculus [16],150%
same,T/C,Mus musculus [17],82%
same,T/C,Mus musculus [18],16.8%
same,T/C,Mus musculus [19],5.9%
same,T/C,Mus musculus [20],3.9%
same,Relative TS,Mus musculus [21],26.2%
same,T/C,Mus musculus [22],102%
same,T/C,Mus musculus [23],120%
same,IC50,WiDr,0.01 µg/mL
same,MST,Mus musculus [24],9 days
same,T/C,Mus musculus [25],73%

# From ChEMBL document CHEMBL1124534, “Synthesis, mechanism of action, and biological evaluation of mitosenes” (1989)
